Experimental data from ChEMBL document CHEMBL4190396, “Discovery of Novel Small-Molecule Inhibitors of NF-κB Signaling with Antiinflammatory and Anticancer Properties” (J Med Chem, 2018).

Tested on: HeLa
Assay: Cell cycle arrest in human HeLa cells assessed as accumulation at G2/M phase at 10 uM after 24 hrs by propidium iodide staining based flow cytometry (reference value: 15.7%)
Type: functional
How it was run: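 HeLa cells, 3×10^5/well, attached overnight, switched to serum-free medium for synchronisation, then DMSO or 5, 10, 20 µM for 24 h; cells fixed, PI-stained, G0/G1, S and G2/M fractions by flow cytometry; n = 3, mean ± SD.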

SMILES: O=C(NNC(=O)c1csc(-c2ccc(Cl)cc2Cl)n1)c1ccccn1
- Activity: 3.6%
